From ChEMBL document CHEMBL5705892, “MK-2206, an allosteric Akt inhibitor, enhances antitumor efficacy by standard chemotherapeutic agents or molecular targeted drugs in vitro and in vivo” (Mol Cancer Ther, 2010) come the findings set out here.

pIC50: −log10 of the molar value. Activity calls are given as the source filed them. The calls are words filed in the database; no cut-off is given here.

Experiment [1] has as its target RAC-alpha serine/threonine-protein kinase (Homo sapiens) (UniProt P31749). Briefly: Inhibition of AKT phosphorylation at S473 residue in human NCI-H1993 cells at 3 umol/L measured after 4 to 24 hrs in presence of carboplatin by MSD assay. The note with it: time 4-24 hrs.
Experiment [2] has as its system BT-474. Nature of the experiment: Synergistic antiproliferative activity against human BT-474 cells assessed as combination index at ED50 preincubated for 24 hrs followed by compound washout and subsequent docetaxel addition and measured after 72 hrs by celltiter-glo assay. The format is functional. A digest of the protocol: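 Sequential schedule. Cells were seeded at 2 to 3 × 10³ per well in RPMI 1640 with 10% FBS and dosed 24 h after plating. They were exposed to the Akt inhibitor for 24 h, washed free of it, then given docetaxel for a further 72 h. Fixed concentration ratios spanned each agent's IC₅₀. ATP was read by CellTiter-Glo, and Chou–Talalay CI was calculated at ED50, ED75 and ED90.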

Experiment [3] in a line: In vivo inhibition of ERK phosphorylation at T202/Y204 residues in human NCI-H292 cells xenografted mouse at 120 mg/kg, po administered as single dose measured after 12 hrs by Western blot analysis relative to control. The format is functional.
Experiment [4] concerns NCI-N87. Briefly: Synergistic antiproliferative activity against lapatinib pretreated human NCI-N87 cells assessed as combination index at ED75 measured after 72 hrs by celltiter-glo assay. The format is functional.
In experiment [5] the test system is HCC1954. Briefly: Synergistic antiproliferative activity against lapatinib pretreated human HCC1954 cells assessed as combination index at ED50 measured after 72 hrs by celltiter-glo assay. Type of experiment: functional.
Experiment [6] deals with SK-OV-3. Briefly: Synergistic antiproliferative activity against human SK-OV-3 cells assessed as combination index at ED75 treated 24 hrs prior to lapatinib and measured after 72 hrs by celltiter-glo assay. The note with it: time 96 hrs. The format is functional.
Experiment [7] deals with RAC-alpha serine/threonine-protein kinase (Homo sapiens) (UniProt P31749). Briefly: Inhibition of AKT phosphorylation at S473 residue in human HCC70 cells at 1 umol/L measured after 3 to 24 hrs in presence of lapatinib by Western blot analysis. Type of experiment: cell-based. The note with it: dose 1.0 µmol/L, time 3-24 hrs. Summed up: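 HCC70 cells at ~70% confluence were exposed to 10 µmol/L lapatinib, 1 µmol/L MK-2206, or both, for 0, 3, 6, 12 or 24 h. Lysates were prepared in Triton X-100/Tris buffer (pH 7.5) with protease and phosphatase inhibitors. Immunoblots after SDS-PAGE and nitrocellulose transfer were probed for pAkt and pS6.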
Sequence of RAC-alpha serine/threonine-protein kinase (Homo sapiens) (P31749 whole entry): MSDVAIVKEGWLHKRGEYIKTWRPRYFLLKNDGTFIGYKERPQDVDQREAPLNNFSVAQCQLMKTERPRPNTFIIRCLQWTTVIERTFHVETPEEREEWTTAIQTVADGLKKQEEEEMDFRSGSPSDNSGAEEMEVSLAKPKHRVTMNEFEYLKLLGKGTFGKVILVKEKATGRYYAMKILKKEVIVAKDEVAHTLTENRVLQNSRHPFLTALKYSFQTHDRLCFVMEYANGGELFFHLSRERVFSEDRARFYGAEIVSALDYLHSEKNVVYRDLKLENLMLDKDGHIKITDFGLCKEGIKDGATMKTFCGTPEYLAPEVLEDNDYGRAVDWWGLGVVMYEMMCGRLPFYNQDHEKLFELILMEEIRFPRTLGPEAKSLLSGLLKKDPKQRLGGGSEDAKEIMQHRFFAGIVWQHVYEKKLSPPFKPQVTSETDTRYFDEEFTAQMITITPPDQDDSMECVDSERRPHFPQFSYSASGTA

The subject of experiment [8] is HCC70. Nature of the experiment: Antitumor activity against human HCC70 cells xenografted in CB17/icr SCID mouse assessed as tumor growth inhibition at 120 mg/kg, po administered 3 times per week for 3 weeks starting 2 hrs post-lapatinib treatment and measured twice a week during compound dosing by caliper method. Type of experiment: functional, organism-based. A digest of the protocol: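 Female C.B-17/ICR-scid mice were given s.c. HCC70 cells in 50% Matrigel/50% PBS in the left flank. They were randomized at a mean tumor size of 0.2 cm³, n = 5 per group. Lapatinib (distilled water) was given at 100 mg/kg po, 5 d/wk for 3 wk. MK-2206 (30% Captisol) was given at 120 mg/kg po, 3×/wk, 2 h after lapatinib. Calipers twice weekly; volume = […] × 0.5.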

For experiment [9], the system named is NCI-H460. Nature of the experiment: Synergistic antiproliferative activity against human NCI-H460 cells assessed as combination index at ED90 measured after 72 hrs in presence of carboplatin by celltiter-glo assay. Type of experiment: functional.
The test system of experiment [10] is MDA-MB-231. Briefly: Synergistic antiproliferative activity against human MDA-MB-231 cells assessed as combination index at ED50 measured after 72 hrs in presence of docetaxel by celltiter-glo assay. The format is functional. A digest of the protocol:
(§1)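 Cells grown in RPMI 1640 with 10% heat-inactivated FBS at 37°C, 5% CO₂. Seeded at 2 to 3 × 10³ per well; drugs added 24 h later. […] Viability read as cellular ATP by CellTiter-Glo. CI calculated by Chou–Talalay from median-effect plots at ED50, ED75 and ED90.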

Experiment [11] has as its system SK-BR-3. Briefly: Synergistic antiproliferative activity against human SK-BR-3 cells assessed as combination index at ED75 measured after 72 hrs in presence of lapatinib by celltiter-glo assay. The format is functional.
The test system of experiment [12] is SK-BR-3. Briefly: Antiproliferative activity against human SK-BR-3 cells assessed as reduction in cell proliferation measured after 72 hrs by celltiter-glo assay. The format is functional, cell-based. The note with it: SK-BR-3, 72 h. Summed up: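 Cells in RPMI 1640 with 10% heat-inactivated FBS at 37°C and 5% CO₂ were seeded at 2 to 3 × 10³ per well. […] Growth was read as cellular ATP by CellTiter-Glo.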

Experiment [13] has as its system HCC70. Briefly: Synergistic antiproliferative activity against human HCC70 cells assessed as combination index at ED75 treated 24 hrs prior to lapatinib and measured after 72 hrs by celltiter-glo assay. The note with it: time 96 hrs. Type of experiment: functional.
The subject of experiment [14] is NCI-H460. Nature of the experiment: Synergistic antiproliferative activity against human NCI-H460 cells assessed as combination index at ED50 measured after 72 hrs in presence of camptothecin by celltiter-glo assay. The format is functional.
Experiment [15] concerns A2780. Nature of the experiment: Synergistic antiproliferative activity against human A2780 cells assessed as combination index at ED50 measured after 72 hrs in presence of 5-FU by celltiter-glo assay. Type of experiment: functional. Summed up:
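Cells were seeded at 2–3 × 10³ per well in RPMI 1640 with 10% FBS. At 24 h, MK-2206 and the partner drug were added simultaneously at constant concentration ratios spanning each agent's IC₅₀, for 72 h. Growth was read as cellular ATP by CellTiter-Glo. CI was taken from median-effect plots of each agent alone and in combination (Chou–Talalay), at ED₅₀, ED₇₅ and ED₉₀.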

Experiment [16] deals with NCI-H460. Nature of the experiment: Induction of apoptosis in human NCI-H460 cells assessed as fold induction of capsase-3/7 activity measured after 24 to 48 hrs in presence of carboplatin by caspase-glo 3/7 assay. The format is functional. The note with it: time 24-48 hrs.
For experiment [17], the system named is NCI-H661. Nature of the experiment: Induction of apoptosis in human NCI-H661 cells assessed as fold induction of capsase-3/7 activity measured after 24 to 48 hrs in presence of gemcitabine by caspase-glo 3/7 assay. Type of experiment: functional. The note with it: time 24-48 hrs.
Experiment [18] has as its system SK-BR-3. Briefly: Synergistic antiproliferative activity against human SK-BR-3 cells assessed as combination index at ED50 measured after 96 hrs in presence of lapatinib by celltiter-glo assay. The format is functional.
Experiment [19] relates to MDA-MB-468. Nature of the experiment: Synergistic antiproliferative activity against human MDA-MB-468 cells assessed as combination index at ED50 measured after 72 hrs in presence of lapatinib by celltiter-glo assay. The format is functional. Summed up: as §1
Experiment [20] relates to NCI-N87. Briefly: Synergistic antiproliferative activity against lapatinib pretreated human NCI-N87 cells assessed as combination index at ED90 measured after 72 hrs by celltiter-glo assay. The format is functional.
Experiment [21] relates to HCC827. Briefly: Synergistic antiproliferative activity against human HCC827 cells assessed as combination index at ED90 measured after 72 hrs in presence of erlotinib by celltiter-glo assay. Type of experiment: functional. Summed up: as §1
In experiment [22] the test system is NCI-H1993. Nature of the experiment: Induction of apoptosis in human NCI-H1993 cells assessed as fold induction of capsase-3/7 activity measured after 24 to 48 hrs in presence of gemcitabine by caspase-glo 3/7 assay. Type of experiment: functional. The note with it: time 24-48 hrs.

Take `Cl.NC1(c2ccc(-c3nc4ccn5c(=O)[nH]nc5c4cc3-c3ccccc3)cc2)CCC1`: the inhibition result in [1] and in [7] was “Active” in each case. The CI50 stood at 1.6 in experiment [2]; 0.18 in experiment [5]; 0.9 in [10]; 0.39 in experiment [14]; 0.68 in [15]; 0.18 in experiment [18]. Besides, in experiment [19], the CI50 is 0.42. In experiment [3], this molecule registered an inhibition in vivo at 120 mg/kg of 27.7%. The CI75 in [4] is 0.18; in experiment [6], 0.18; in experiment [11], 0.19; in experiment [13], 0.18. Moreover, in experiment [8], the TGI entry is “Active”. For the same molecule, the CI90 in experiment [9] was 0.37; in experiment [20], 0.18; in [21] it was 0.12. Besides, in [12], the pIC50 was 7.00. Besides, the “fold change (FC)” value turned out to be 1.4 in experiment [16], 1.3 in experiment [17] and 1.2 in experiment [22].
